Assay results from ChEMBL document CHEMBL1153824, “Novel isothiourea derivatives as potent neuroprotectors and cognition enhancers: synthesis, biological and physicochemical properties” (J Med Chem, 2009).
Activity calls are given as the source filed them. No cut-off for these calls is given here.

Columns and labels:
[1] = molecular target: T1, Glutamate NMDA receptor (Rattus norvegicus) (UniProt P35439+Q00959+Q00960+Q00961+Q62645+Q8VHN2+Q9R1M7); test: Antagonist activity at NMDA receptor in rat cerebral cortex neurons assessed as 5000 uM NMDA-induced current at 5 uM relative to control; assay type: functional, tissue-based; parameters: scale not given: the % may be the effect or the level left
Summary of the method: (§1)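 Whole-cell currents were evoked by NMDA (50, 100, 5000 or 10000 µM) in a heterogeneous primary culture of rat cerebral cortex neurons. Compound was tested at 0.5-30 µM. Current amplitude was expressed as percent of the NMDA-alone control.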

[2] = molecular target: T1, Glutamate NMDA receptor (Rattus norvegicus); test: Antagonist activity at NMDA receptor in rat cerebral cortex neurons assessed as 10000 uM NMDA-induced current at 1 uM relative to control; assay type: functional, tissue-based; parameters: scale not given: the % may be the effect or the level left; summary of the method: as §1
Rattus norvegicus [3] = species on record: Rattus norvegicus; test: Agonist activity at AMPA receptor in rat purkinje neurons assessed as increase in potentiation of kainate-induced transmembrane current at 30 uM by patch-clamp technique relative to S-ethyl-N-allyl-N',N'-dibenzylisothiourea hydroiodide; assay type: functional
[4] = molecular target: T1, Glutamate NMDA receptor (Rattus norvegicus); test: Antagonist activity at NMDA receptor in rat cerebral cortex neurons assessed as 5000 uM NMDA-induced current at 2 uM relative to control; assay type: functional, tissue-based; parameters: scale not given: the % may be the effect or the level left; summary of the method: as §1
[5] = molecular target: T1, Glutamate NMDA receptor (Rattus norvegicus); test: Antagonist activity at NMDA receptor in rat cerebral cortex neurons assessed as 50 uM NMDA-induced current at 0.5 uM relative to control; assay type: functional, tissue-based; parameters: scale not given: the % may be the effect or the level left; summary of the method: as §1
Rattus norvegicus [6] = species on record: Rattus norvegicus; test: Agonist activity at AMPA receptor in rat purkinje neurons assessed as potentiation of 500 uM kainate-induced transmembrane current at 50 uM relative to kainate; assay type: functional
Summary of the method: (§2)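 Whole-cell patch-clamp on Purkinje neurons freshly dissociated from cerebellum of 14-18 day old rats. Slices were incubated 1 h in saline, then treated with Pronase and collagenase at 34 °C under O2 and triturated. Extracellular saline was HEPES-buffered, pH 7.32, with KCl/EGTA/ATP pipette solution. Agonist (kainate or glutamate) was applied with or without compound by fast perfusion. Potentiation was taken relative to the agonist-alone current.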

Rattus norvegicus [7] = species on record: Rattus norvegicus; test: Agonist activity at AMPA receptor in rat purkinje neurons assessed as potentiation of 4000 uM kainate-induced transmembrane current at 30 uM by patch-clamp technique relative to kainate; assay type: functional; summary of the method: as §2
[8] = molecular target: T1, Glutamate NMDA receptor (Rattus norvegicus); test: Antagonist activity at NMDA receptor in rat cerebral cortex neurons assessed as 10000 uM NMDA-induced current at 5 uM relative to control; assay type: functional, tissue-based; parameters: scale not given: the % may be the effect or the level left; summary of the method: as §1
[9] = molecular target: T1, Glutamate NMDA receptor (Rattus norvegicus); test: Antagonist activity at NMDA receptor in rat cerebral cortex neurons assessed as 100 uM NMDA-induced current at 0.5 uM relative to control; assay type: functional, tissue-based; parameters: scale not given: the % may be the effect or the level left; summary of the method: as §1
Rattus norvegicus [10] = species on record: Rattus norvegicus; test: Agonist activity at AMPA receptor in rat purkinje neurons assessed as potentiation of kainate-induced transmembrane current at 30 uM by patch-clamp technique relative to kainate; assay type: functional; summary of the method: as §2
[11] = molecular target: T1, Glutamate NMDA receptor (Rattus norvegicus); test: Antagonist activity at NMDA receptor in rat cerebral cortex neurons assessed as 50 uM NMDA-induced current at 30 uM relative to control; assay type: functional, tissue-based; parameters: scale not given: the % may be the effect or the level left; summary of the method: as §1
[12] = molecular target: T1, Glutamate NMDA receptor (Rattus norvegicus); test: Antagonist activity at NMDA receptor in rat cerebral cortex neurons assessed as 100 uM NMDA-induced current at 10 uM relative to control; assay type: functional, tissue-based; parameters: scale not given: the % may be the effect or the level left; summary of the method: as §1
[13] = molecular target: T1, Glutamate NMDA receptor (Rattus norvegicus); test: Antagonist activity at NMDA receptor in rat cerebral cortex neurons assessed as 50 uM NMDA-induced current at 1 uM relative to control; assay type: functional; parameters: scale not given: the % may be the effect or the level left; summary of the method: as §1
[14] = molecular target: T1, Glutamate NMDA receptor (Rattus norvegicus); test: Antagonist activity at NMDA receptor in rat cerebral cortex neurons assessed as 5000 uM NMDA-induced current at 1 uM relative to control; assay type: functional, tissue-based; parameters: scale not given: the % may be the effect or the level left; summary of the method: as §1
[15] = molecular target: T1, Glutamate NMDA receptor (Rattus norvegicus); test: Antagonist activity at NMDA receptor in rat cerebral cortex neurons assessed as 5000 uM NMDA-induced current at 30 uM relative to control; assay type: functional, tissue-based; parameters: scale not given: the % may be the effect or the level left; summary of the method: as §1
[16] = molecular target: T1, Glutamate NMDA receptor (Rattus norvegicus); test: Antagonist activity at NMDA receptor in rat cerebral cortex neurons assessed as 10000 uM NMDA-induced current at 0.5 uM relative to control; assay type: functional, tissue-based; parameters: scale not given: the % may be the effect or the level left; summary of the method: as §1
Rattus norvegicus [17] = species on record: Rattus norvegicus; test: Agonist activity at AMPA receptor in rat purkinje neurons assessed as potentiation of 500 uM glutamate-induced transmembrane current at 30 uM relative to glutamate; assay type: functional; summary of the method: as §2
[18] = molecular target: T1, Glutamate NMDA receptor (Rattus norvegicus); test: Antagonist activity at NMDA receptor in rat cerebral cortex neurons assessed as 10000 uM NMDA-induced current at 10 uM relative to control; assay type: functional, tissue-based; parameters: scale not given: the % may be the effect or the level left; summary of the method: as §1
[19] = molecular target: T1, Glutamate NMDA receptor (Rattus norvegicus); test: Antagonist activity at NMDA receptor in rat cerebral cortex neurons assessed as 10000 uM NMDA-induced current at 30 uM relative to control; assay type: functional, tissue-based; parameters: scale not given: the % may be the effect or the level left; summary of the method: as §1
Rattus norvegicus [20] = species on record: Rattus norvegicus; test: Agonist activity at AMPA receptor in rat purkinje neurons assessed as potentiation of 1000 uM kainate-induced transmembrane current at 30 uM by patch-clamp technique relative to kainate; assay type: functional; summary of the method: as §2
[21] = molecular target: T1, Glutamate NMDA receptor (Rattus norvegicus); test: Antagonist activity at NMDA receptor in rat cerebral cortex neurons assessed as 5000 uM NMDA-induced current at 0.5 uM relative to control; assay type: functional, tissue-based; parameters: scale not given: the % may be the effect or the level left; summary of the method: as §1
[22] = molecular target: T1, Glutamate NMDA receptor (Rattus norvegicus); test: Antagonist activity at NMDA receptor in rat cerebral cortex neurons assessed as 50 uM NMDA-induced current at 2 uM relative to control; assay type: functional, tissue-based; parameters: scale not given: the % may be the effect or the level left; summary of the method: as §1
[23] = molecular target: T1, Glutamate NMDA receptor (Rattus norvegicus); test: Antagonist activity at NMDA receptor in rat cerebral cortex neurons assessed as 5000 uM NMDA-induced current at 10 uM relative to control; assay type: functional, tissue-based; parameters: scale not given: the % may be the effect or the level left; summary of the method: as §1
[24] = molecular target: T1, Glutamate NMDA receptor (Rattus norvegicus); test: Antagonist activity at NMDA receptor in rat cerebral cortex neurons assessed as 100 uM NMDA-induced current at 2 uM relative to control; assay type: functional, tissue-based; parameters: scale not given: the % may be the effect or the level left; summary of the method: as §1
[25] = molecular target: T1, Glutamate NMDA receptor (Rattus norvegicus); test: Antagonist activity at NMDA receptor in rat cerebral cortex neurons assessed as 100 uM NMDA-induced current at 1 uM relative to control; assay type: functional, tissue-based; parameters: scale not given: the % may be the effect or the level left; summary of the method: as §1
Rattus norvegicus [26] = species on record: Rattus norvegicus; test: Agonist activity at AMPA receptor in rat purkinje neurons assessed as potentiation of glutamate-induced transmembrane current at 30 uM by patch-clamp technique relative to kainate; assay type: functional; summary of the method: as §2
[27] = molecular target: T1, Glutamate NMDA receptor (Rattus norvegicus); test: Antagonist activity at NMDA receptor in rat cerebral cortex neurons assessed as 10000 uM NMDA-induced current at 2 uM relative to control; assay type: functional, tissue-based; parameters: scale not given: the % may be the effect or the level left; summary of the method: as §1
[28] = molecular target: T1, Glutamate NMDA receptor (Rattus norvegicus); test: Antagonist activity at NMDA receptor in rat cerebral cortex neurons assessed as 50 uM NMDA-induced current at 10 uM relative to control; assay type: functional, tissue-based; parameters: scale not given: the % may be the effect or the level left; summary of the method: as §1
[29] = molecular target: T1, Glutamate NMDA receptor (Rattus norvegicus); test: Antagonist activity at NMDA receptor in rat cerebral cortex neurons assessed as 50 uM NMDA-induced current at 5 uM relative to control; assay type: functional, tissue-based; parameters: scale not given: the % may be the effect or the level left; summary of the method: as §1
[30] = molecular target: T1, Glutamate NMDA receptor (Rattus norvegicus); test: Antagonist activity at NMDA receptor in rat cerebral cortex neurons assessed as 100 uM NMDA-induced current at 30 uM relative to control; assay type: functional, tissue-based; parameters: scale not given: the % may be the effect or the level left; summary of the method: as §1
[31] = molecular target: T1, Glutamate NMDA receptor (Rattus norvegicus); test: Antagonist activity at NMDA receptor in rat cerebral cortex neurons assessed as 100 uM NMDA-induced current at 5 uM relative to control; assay type: functional, tissue-based; parameters: scale not given: the % may be the effect or the level left; summary of the method: as §1

## C=CC/N=C(\SCC)N(Cc1ccccc1)Cc1ccccc1
[1]
  Activity: 20%
[2]
  Activity: 35%
Rattus norvegicus [3]
  Activity: 5%
[4]
  Activity: 36%
[5]
  Activity: 98%
Rattus norvegicus [6]
  Activity: Active
Rattus norvegicus [7]
  Activity: 132%
[8]
  Activity: 16%
[9]
  Activity: 99%
Rattus norvegicus [10]
  Activity: Active
[11]
  Activity: 11%
[12]
  Activity: 23%
[13]
  Activity: 68%
[14]
  Activity: 35%
[15]
  Activity: 4%
[16]
  Activity: 45%
Rattus norvegicus [17]
  fold change (FC): 26.9
[18]
  Activity: 10%
[19]
  Activity: 3%
Rattus norvegicus [20]
  Activity: 290%
[21]
  Activity: 59%
[22]
  Activity: 48%
[23]
  Activity: 14%
[24]
  Activity: 55%
[25]
  Activity: 48%
Rattus norvegicus [26]
  Activity: Active
[27]
  Activity: 26%
[28]
  Activity: 31%
[29]
  Activity: 34%
[30]
  Activity: 8%
[31]
  Activity: 35%

## NS(=O)(=O)c1cc2c(cc1Cl)NC(C1CC3C=CC1C3)NS2(=O)=O (configuration not stated)
Rattus norvegicus [6]
  Activity: Active
Rattus norvegicus [7]
  Activity: 60%
Rattus norvegicus [10]
  Activity: Active
Rattus norvegicus [17]
  fold change (FC): 7
Rattus norvegicus [20]
  Activity: 150%
Rattus norvegicus [26]
  Activity: Active
